# ChEMBL document CHEMBL1143879, “Identification of novel series of human CCR1 antagonists” (Bioorg Med Chem Lett, 2008)
# pIC50: −log10 of the molar value.
# Tests used:
# [1] = molecular target: T1, C-C chemokine receptor type 1 (Homo sapiens, UniProt P32246); experiment: Antagonist activity at human CCR1 receptor expressed in THP1 cells assessed as human MIP-1-alpha-stimulated intracellular calcium level by FLIPR assay; format: functional, cell-based, THP-1
# T1 sequence (P32246 whole entry): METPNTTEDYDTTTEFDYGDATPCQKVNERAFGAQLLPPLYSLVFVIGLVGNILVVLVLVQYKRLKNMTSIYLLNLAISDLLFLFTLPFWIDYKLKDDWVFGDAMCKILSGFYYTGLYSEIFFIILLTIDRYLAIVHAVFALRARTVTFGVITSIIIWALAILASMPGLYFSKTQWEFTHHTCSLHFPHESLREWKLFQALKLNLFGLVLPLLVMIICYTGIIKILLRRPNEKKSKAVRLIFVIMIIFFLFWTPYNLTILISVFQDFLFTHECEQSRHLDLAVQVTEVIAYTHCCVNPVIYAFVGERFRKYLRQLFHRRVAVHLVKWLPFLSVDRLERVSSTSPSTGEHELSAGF
# Outline: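 THP-1 cells in RPMI-1640 at 2 × 10⁶/ml, mixed 1:1 with calcium dye buffer, loaded 30 min at 37 °C with 2.5 mM probenecid. Cells spun down, resuspended in RPMI-1640 with 0.1% BSA and plated at 1.5 × 10⁵/well with or without compound. Stimulated with 5 nM human MIP-1α; intracellular Ca²⁺ change read by FLIPR. IC50, mean of at least two independent experiments.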
# [2] = molecular target: T1, C-C chemokine receptor type 1; experiment: Displacement of [125I]MIP1-alpha from human CCR1 receptor expressed in THP1 cells; format: cell-based, THP-1
# Outline: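 THP-1 cells expressing CCR1, washed in PBS, at 5 × 10⁶/ml with compound or vehicle and 50 pM human [¹²⁵I]MIP-1α. Binding buffer: 50 mM Hepes pH 7.4, 5 mM MgCl₂, 1 mM CaCl₂, 0.5% BSA. Incubated 90 min at room temperature, then filtered on PEI-coated glass fibre and washed with buffer plus 0.5 M NaCl. Bound counts by scintillation. IC50, mean of triplicates in one experiment.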
Structure (SMILES),pIC50 [1],pIC50 [2]
O=S(=O)(NCCCN1CCC(O)(c2ccc(Cl)cc2)CC1)c1ccccc1,7.05,6.52
O=S(=O)(c1ccccc1Cl)N1CCC[C@H](N2CCC(O)(c3ccc(Cl)cc3)CC2)C1,5.69,5.72
O=S(=O)(NCCCN1CCC(O)(c2ccc(Cl)cc2)CC1)c1ccc(Cl)c(Cl)c1,5.61,5.73
COc1ccc(C2(O)CCN(C3CCN(S(=O)(=O)c4ccccc4Cl)CC3)CC2)cc1,< 5.00,< 5.00
Cc1cccc(Cl)c1S(=O)(=O)N1CCC(N2CCC(O)(c3ccc(Cl)cc3)C2)CC1 (stereo not given),< 5.00,< 4.52
Cc1cccc(Cl)c1S(=O)(=O)N1CCC(N2CCC(O)(c3ccc(Cl)cc3)CC2)CC1,6.37,6.43
O=S(=O)(NCCCN1CCC(O)(c2ccc(Cl)cc2)CC1)c1cc(Cl)ccc1Cl,6.55,6.27
O=S(=O)(NCCCN1CCC(O)(c2ccc(Cl)cc2)CC1)c1ccc(Cl)cc1Cl,6.44,6.39
O=S(=O)(c1ccccc1Br)N1CCC[C@H](N2CCC(O)(c3ccc(Cl)cc3)CC2)C1,5.89,6.34
O=S(=O)(NCCCN1CCC(O)(c2ccc(Cl)cc2)CC1)c1ccc(C(F)(F)F)cc1,5.66,5.03
O=S(=O)(c1cccs1)N1CCC(N2CCC(O)(c3ccc(Cl)cc3)CC2)CC1,5.99,6.01
O=S(=O)(NCCCN1CCC(O)(c2ccc(Cl)cc2)CC1)c1ccccc1Cl,7.40,6.96
O=C(NCCCN1CCC(O)(c2ccc(Cl)cc2)CC1)c1ccc2ccccc2c1,5.78,5.23
O=S(=O)(NCCCN1CCC(O)(c2ccc(Cl)cc2)CC1)c1ccccc1OC(F)(F)F,6.72,6.46
Cc1cccc(Cl)c1S(=O)(=O)N1CCC[C@@H](N2CCC(O)(c3ccc(Cl)cc3)CC2)C1,6.57,6.41
O=S(=O)(NCCCN1CCC(O)(c2ccc(Cl)cc2)CC1)c1ccccc1F,7.10,6.24
O=S(=O)(c1ccccc1Cl)N1CCC(N2CCC(O)(c3ccc(Cl)cc3)C2)CC1 (stereo not given),< 5.00,< 4.52

Structure (SMILES),pIC50 [1],pIC50 [2]
O=S(=O)(c1ccccc1Cl)N1CCC(N2CCC(O)(c3ccc(-c4ccccc4)cc3)CC2)CC1,< 5.00,< 5.00
CC1(N2CCC(O)(c3ccc(Cl)cc3)CC2)CCN(S(=O)(=O)c2cccs2)CC1,5.13,< 5.00
O=S(=O)(NCCCN1CCC(O)(c2ccc(Cl)cc2)CC1)c1ccccc1-c1ccsc1,6.96,6.46
O=S(=O)(c1c(F)cc(F)cc1Br)N1CCC(N2CCC(O)(c3ccc(Cl)cc3)CC2)CC1,6.48,5.95
O=S(=O)(NCCCN1CCC(O)(c2ccc(Cl)cc2)CC1)c1cc(Cl)cc(Cl)c1,5.87,6.11
N#CC1(c2ccc(Cl)cc2)CCN(CCCNS(=O)(=O)c2ccccc2Cl)CC1,,6.22
O=S(=O)(c1ccccc1Cl)N1CCC(N2CCC(O)(c3cc(F)c(F)c(F)c3)CC2)CC1,5.59,5.88
O=S(=O)(c1ccccc1Cl)N1CCC(N2CCC(O)(c3ccc(Cl)c(Cl)c3)CC2)CC1,6.74,6.05
O=S(=O)(c1ccccc1Cl)N1CCC(N2CCC(O)(c3cccc(Cl)c3)CC2)CC1,5.21,5.15
O=S(=O)(NCCCN1CCC(O)(c2ccc(Cl)cc2)CC1)c1ccsc1,6.41,6.24
CC1CC(N2CCC(O)(c3ccc(Cl)cc3)CC2)CCN1S(=O)(=O)c1ccccc1Cl (stereo not given),6.55,6.49
O=S(=O)(NCCCN1CCC(O)(c2ccc(Cl)cc2)CC1)c1ccccc1C(F)(F)F,7.30,6.60
O=S(=O)(c1ccccc1Cl)N1CCC(N2CCC(O)(c3ccc(F)c(Cl)c3)CC2)CC1,6.23,6.29
O=S(=O)(NCCCN1CCC(O)(c2ccc(Cl)cc2)CC1)c1ccc(-c2ccccc2)cc1,< 4.52,< 4.52
CC(C)(C)c1ccc(C2(O)CCN(C3CCN(S(=O)(=O)c4ccccc4Cl)CC3)CC2)cc1,< 5.00,< 5.00
O=S(=O)(c1ccccc1Cl)N1CCC(N2CCC(O)(c3ccc(Oc4ccccc4)cc3)CC2)CC1,< 5.00,< 5.00
